# The list is not random: actives were taken first. Their share in the collection is about 1.6%.
# MDM2 E3 inh = blocks human Mdm2 ubiquitin ligase activity. AID 1230. cell-based MDM2 ubiquitination luciferase reporter, 2 h; 0 = plate control, 100 = twice control, blank-subtracted. hit rate 0.11% among 210,000. Q00987. signal enhancement, % at 5 µM;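 active = signal enhancement of 30% or more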;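 also: luminescence tracks abundance of the self-degrading MDM2-luciferase fusion protein; higher signal means inhibition of MDM2 E3 ligase activity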
# Target sequence (Q00987 whole entry, looked up, the tested form may be a part): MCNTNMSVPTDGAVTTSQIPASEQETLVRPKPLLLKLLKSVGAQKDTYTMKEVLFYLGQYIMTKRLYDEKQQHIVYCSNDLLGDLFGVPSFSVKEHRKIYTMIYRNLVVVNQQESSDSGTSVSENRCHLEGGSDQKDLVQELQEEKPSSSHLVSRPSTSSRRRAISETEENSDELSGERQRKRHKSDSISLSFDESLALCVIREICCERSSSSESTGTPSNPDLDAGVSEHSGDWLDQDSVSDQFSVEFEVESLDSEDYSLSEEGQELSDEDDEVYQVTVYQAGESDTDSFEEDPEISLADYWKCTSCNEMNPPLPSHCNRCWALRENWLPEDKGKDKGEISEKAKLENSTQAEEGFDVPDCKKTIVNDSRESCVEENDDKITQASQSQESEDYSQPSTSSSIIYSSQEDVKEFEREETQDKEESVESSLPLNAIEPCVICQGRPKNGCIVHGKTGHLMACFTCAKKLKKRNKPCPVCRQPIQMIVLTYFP
#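 system = mammalian cells stably expressing self-ubiquitinating, self-degrading MDM2 E3–luciferase fusion | quantity = 2000 cells per well seeded | incubation = 4 h cell settling then 2 h compound exposure, 37 °C | signal = SteadyLite luminescence, 15 min reagent step | benchmarks = plate control and blank wells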
# Wee1 stabilizer = blocks degradation of human Wee1 kinase; P30291; HeLa Luc-Wee1K328M stability, luciferase luminescence; 100% = proteasome inhibitor MG132 effect; reporter increase, % at 5 µM; hit rate 1.2% among 220,000; AID 1321;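 active = activation above the mean of all tested compounds plus 3 SD, set per screening run, cut at about 8.8% in these data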;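 also: cells exposed to compound for 20 h before luminescence read; 0% = DMSO alone and 100% = MG132 at 30 µM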
# TNF necrop inh = TNF-alpha cell death inhibition in Jurkat FADD-/- cells. Jurkat FADD-/- TNF necroptosis rescue, ATP luminescence, 24 h; 0 = TNF only, 100 = no-TNF cells. activation (protection from cell death), % at 10 µM. hit rate 0.068% among 220,000;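 active = activation, meaning protection from cell death, of at least 50% relative to plate controls; inactive = activation below 50%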;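 also: necroptosis triggered by 40 ng/mL TNF-alpha added together with compound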
# L929 necroptosis = blocks zVAD induced death of L929 cells. L929 zVAD necroptosis rescue, ATP luminescence, 24 h; with zVAD 60 µM. viability rescue, % at 10 µM. hit rate 0.38% among 220,000;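 active = activation, scaled between plate controls, above about 75%, limit read from the data; inactive = activation under that limit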;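 also: 0% = zVAD with DMSO and 100% = DMSO alone without zVAD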
# Pf gamet viab = inhibitors of late stage P. falciparum gametocyte viability | P. falciparum stage V gametocytes, ATP luminescence, 24 h | inhibition, % at 10.9 µM | hit rate 0.065% among 150,000 | AID 743093;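 active = inhibition above the mean plus 3 SD of compounds within the control limits, set per campaign, cut at about 38% in these data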;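 also: 0% = DMSO wells and 100% = medium only without gametocytes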
# An asterisk follows results filed as active; x = not tested or not shown.
SMILES,MDM2 E3 inh,Wee1 stabilizer,TNF necrop inh,L929 necroptosis,Pf gamet viab
CCOC(=O)c1ccc(CC(=O)c2oc3cc(O)ccc3c2C)o1,-13,10*,0,0,10
Cc1ccc(Oc2ccccc2/C=C2\SC(=O)N(C)C2=O)cc1,-7,3,52*,0,-8
O=[N+]([O-])c1ccc(N2CCN(C(=S)Nc3ccc(F)cc3F)CC2)cc1,3,9.2*,1,0,-36
S=C1NCN(CCc2ccccc2)CN1Cc1ccccc1,-10,9.6*,-4,-1,-10
CC1(C)CC(=O)C(N=Nc2cccc(S(=O)(=O)N3CCOCC3)c2)=C(O)C1,-30,7,-4,0,-9
Cc1n[nH]c(C)c1C(=O)CC1(O)C(=O)N(CCc2ccccc2)c2ccc(Cl)cc21 (centres undefined),-11,10*,-1,1,-17
COC(=O)CSc1ccc(S(=O)(=O)N2CCOCC2)cc1[N+](=O)[O-],-15,9.3*,1,1,0
O=C(c1ccc(-c2ccc([N+](=O)[O-])cc2Cl)o1)N1CCOCC1,5,11*,-2,-1,6
CCOC(=O)C1CCCN(C(=O)Cc2ccc(C)cc2)C1 (centres undefined),-9,-1,0,0,x
Cc1cc(NCc2ccc(F)cc2Cl)n2nnnc2n1,-26,-1,1,1,-17
O=C1NC(=Nc2ccccc2)SC1Cc1cccc(Cl)c1Cl (centres undefined),-6,-3,79*,1,x
CCOc1ccc2nc(NC(NC(C)=O)(C(=O)OC)C(F)(F)F)sc2c1 (centres undefined),-21,0,2,8,1
CC[n+]1c(C)cc2c(sc3ccccc32)c1C,-6,-2,-1,0,14
CCc1c(C)nc(Nc2nc(C)c3ccc(OC)cc3n2)[nH]c1=O,-16,6,-3,5,-1
CCOC(=O)C1CCN(S(=O)(=O)c2ccc(C(C)=O)cc2)CC1,-5,6,-1,0,x
CCS(=O)(=O)N1Cc2ccccc2CC1C(=O)Nc1ccc(C)cc1 (centres undefined),x,1,3,0,-10
CN(Cc1ccccn1)C(=O)CC1C(=O)NCCN1Cc1cccc(Oc2ccccc2)c1 (centres undefined),-21,-1,0,-1,-12
COc1ccc(-c2nnn(CC(=O)NCc3ccccc3)n2)cc1OC,x,7,-1,-1,x
CCCN1Cc2cccc(C(=O)NCc3ccc(C)cc3)c2C1=O,-5,9.3*,0,1,4
CC(C)Oc1ccccc1C1CC(=O)Nc2cc3c(cc21)OCCO3 (centres undefined),-12,0,-10,0,13
COc1cc(NC(=O)CSc2nc3ccccc3c(=O)n2C)ccc1NC(=O)c1ccco1,x,1,2,3,-13
O=S(=O)(c1ccccc1S(=O)(=O)N1CCCCC1)N1CCCCC1,4,9.1*,0,0,x
Cc1ncsc1C(=O)Nc1nc2c(s1)CC(C)CC2 (centres undefined),-8,9.6*,-7,0,x
CC(C)(C)NC(=O)/C(=C\c1ccccc1F)NC(=O)c1ccc([N+](=O)[O-])cc1,-7,1,1,0,x
Cc1ccsc1C1Nc2ccccc2C(=O)N1O (centres undefined),15,9.0*,0,1,-28
SMILES,MDM2 E3 inh,Wee1 stabilizer,TNF necrop inh,L929 necroptosis,Pf gamet viab
Cc1nnsc1C(=O)NNc1c(Cl)cccc1Cl,3,9.0*,84*,-1,11
COC(=O)Cn1c(CCS(=O)(=O)c2ccc(C)c(C)c2)nc2ccccc21,-7,-2,2,0,x
O=C(Nc1ccc(C(F)(F)F)cc1)C1(c2ccccc2)CC1,-11,0,4,1,11
O=C(Nc1ccc(Cl)cc1)N1CCc2ccccc2C1,-8,9.7*,4,0,x
Cc1ccc(C2=NNC(c3cccc(F)c3)S2)cc1 (centres undefined),-82,15*,-2,0,12
Cc1cc(Br)ccc1SCC(=O)OC/C(O)=C(\C#N)c1nc2ccccc2[nH]1,x,0,11,27,-14
